Laboratory results: article PMC3517046 (ChemMedChem, 2011)

Experiments:
[1] = molecular target: recombinant, purified human ATX (Homo sapiens, UniProt Q13822); assay: ATX IC50 and mechanism of inhibition; type: biochemical
Procedure, shortened: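 Recombinant purified human ATX with FS3 (1 µM final) in Tris 50 mM, NaCl 140 mM, KCl 5 mM, CaCl2 1 mM, MgCl2 1 mM, pH 8.0, plus 15 µM fatty-acid-free BSA. IC50 came from full dose-responses. For mechanism, FS3 was varied 0.3–20 µM at three inhibitor levels including zero.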

[2] = molecular target: T1, ATX (Homo sapiens, UniProt Q13822); assay: Inhibition of pNP-TMP hydrolysis by ATX; type: biochemical; conditions: compound 10 μM, 5 mM pNP-TMP, 4 nM ATX; compared with LPA 18:1 10 μM
Procedure, shortened: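 Reactions held 4 nM ATX and 5 mM pNP-TMP, with vehicle or 10 µM test compound, in Tris 50 mM/NaCl 140 mM/KCl 5 mM/CaCl2 1 mM/MgCl2 1 mM, pH 8.0. They ran at 37 °C with absorbance monitored at 405 nm.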

[3] = Pharmacokinetics after i.v. bolus; type: in vivo, Sprague-Dawley rats; conditions: rat
Procedure, shortened: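 Male Sprague–Dawley rats (250–275 g) fitted with jugular and femoral catheters received a single 5.8 mg/kg i.v. femoral bolus; drug was dissolved in propylene glycol and diluted in rat plasma. Jugular blood was drawn from 5 to 1440 min into lithium heparin. Plasma was butanol-extracted at pH 4.0 with internal standard and quantified by LC-MS/MS on a C8 column. Non-compartmental analysis gave AUC (trapezoidal), CL=dose/AUC, MRT=AUMC/AUC and Vdss=CL×MRT.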

[4] = system: Swiss mice; assay: Acute murine toxicity study; type: in vivo; conditions: 1-10-30 mg/kg/day for 10 days
[5] = molecular target: T1, ATX; assay: Inhibition of LPA production from ADMAN-LPC by ATX; type: biochemical; conditions: compound 3 μM, 0.5 μM ADMAN-LPC, 100 nM ATX
Procedure, shortened: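 ADMAN-LPC (0.5 µM final) was incubated with 100 nM ATX, with or without 3 µM test compound, at 37 °C for 4 h. Lipids were extracted and separated by silica TLC in CHCl3/MeOH/NH4OH (60:35:8). Fluorescent LPC and LPA bands were visualized under a UV imager.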

[6] = system: MM1 hepatoma cells; assay: MM1 cell invasion of HUVEC monolayers; type: cell-based, rat
Procedure, shortened: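 HUVECs (passage 7, 1.3×10^5/well) were grown on 0.2% gelatin for two days to confluence. Rat MM1 hepatoma cells, calcein AM-labelled (2 µg/mL, 2 h), were seeded at 5×10^4/well. Invasion ran 24 h in MCDB-131 with 1% serum, with or without 1.5 µM LPC (BSA-complexed, 30 µM BSA final). After five PBS rinses and formalin fixation, flattened cells beneath the monolayer were counted in ≥5 fields at 100×.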

[7] = system: plasma LPA; assay: Plasma LPA levels after i.v. bolus; type: in vivo, Sprague-Dawley rats; conditions: rat, i.v. 5.8 mg/kg, first rapid decrease
[8] = molecular target: T2, NPP7 (Homo sapiens, UniProt Q6UWV6); assay: NPP7 inhibition assay; type: biochemical; conditions: read-out: NPP7 Activity, % control (10μM)
T2 sequence (Q6UWV6 22-458): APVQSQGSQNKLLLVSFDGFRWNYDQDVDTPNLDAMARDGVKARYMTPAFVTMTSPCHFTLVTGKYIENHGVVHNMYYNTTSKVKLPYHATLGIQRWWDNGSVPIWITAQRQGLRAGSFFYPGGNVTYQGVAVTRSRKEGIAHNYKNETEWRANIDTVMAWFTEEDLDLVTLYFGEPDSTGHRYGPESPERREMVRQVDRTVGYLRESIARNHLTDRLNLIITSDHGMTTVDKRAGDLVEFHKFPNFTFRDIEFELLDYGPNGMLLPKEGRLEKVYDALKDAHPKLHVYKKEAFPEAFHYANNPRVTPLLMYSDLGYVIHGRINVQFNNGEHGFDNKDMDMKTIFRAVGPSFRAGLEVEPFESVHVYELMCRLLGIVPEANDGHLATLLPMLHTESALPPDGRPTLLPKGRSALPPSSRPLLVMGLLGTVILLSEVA
Procedure, shortened: (§1)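 Recombinant purified NPP6 or NPP7 (8.3 nM final) was incubated with pNPPC (10 µM) and a single 10 µM compound concentration. Liberated p-nitrophenol was read at 405 nm for up to 1 h, within the linear range. Activity was normalized to vehicle control.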

[9] = molecular target: T3, NPP6 (Homo sapiens, UniProt Q6UWR7); assay: NPP6 inhibition assay; type: biochemical; conditions: read-out: NPP6 Activity, % control (10μM)
T3 sequence (Q6UWR7 23-440): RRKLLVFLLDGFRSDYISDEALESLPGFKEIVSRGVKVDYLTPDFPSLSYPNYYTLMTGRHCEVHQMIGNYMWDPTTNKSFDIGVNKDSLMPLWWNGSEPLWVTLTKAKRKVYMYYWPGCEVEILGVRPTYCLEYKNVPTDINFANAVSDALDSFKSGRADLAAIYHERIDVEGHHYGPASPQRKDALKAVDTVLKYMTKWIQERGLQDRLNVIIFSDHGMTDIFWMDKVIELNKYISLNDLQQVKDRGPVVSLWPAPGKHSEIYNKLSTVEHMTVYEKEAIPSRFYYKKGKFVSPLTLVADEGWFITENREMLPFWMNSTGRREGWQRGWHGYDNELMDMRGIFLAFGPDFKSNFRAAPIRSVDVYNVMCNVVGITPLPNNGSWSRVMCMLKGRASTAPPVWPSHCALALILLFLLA
Procedure, shortened: as §1

[10] = male, Sprague-Dawley, plasma, iv, 5.8 mg/kg

Row | Compound | ATX Mechanism of Inhibition ([1]; FS-3 substrate 0.3-20 μM, inhibitor 0, 0.5x, 2x IC50) | ATX Ki′ ([1]; affinity for enzyme substrate complex, FS-3) | inhibition of hydrolysis of pNP-TMP [2] | MRT [3, 10] | clearance [3, 10] | half-life ([3]; male, Sprague-Dawley, plasma, iv, 5.8 mg/kg, terminal half-life, i.v. 5.8 mg/kg) | mean plasma residence time ([3]; i.v. 5.8 mg/kg) | death [4] | non-observable adverse effect level ([4]; i.p.) | inhibition of hydrolysis of ADMAN-LPC (LPA production) [5] | basal rate of invasion of HUVEC monolayer ([6]; compounds alone, without LPC) | LPC-dependent invasion of the HUVEC monolayer ([6]; with 1.5 μM LPC, 24 h) | time of nadir of plasma LPA levels [7] | remaining activity at 10 µM [8] | remaining activity at 10 µM [9]
1 | CCCCCCCCCCCCCCCc1ccc(CP(=O)(O)O)cc1 [Compound 22, 4-pentadecylbenzylphosphonic acid] | Mixed | 280 nM | inhibit the hydrolysis | 7.6 h | 8.6 ± 0.5 mL/min/kg | 10 h | 7.6 ± 0.5 h | No death was detected in any of the groups | > 10 mg/kg | inhibited | did not reduce | dose-dependently inhibited | 60 min |  | 
2 | CCCCCCCCCCCCCC(=O)Nc1ccc(CP(=O)(O)O)cc1 [Compound S32826, 4-tetradecanoylaminobenzyl phosphonic acid] |  |  |  |  |  |  |  |  |  |  |  |  |  | 101% | 102%
